These results are taken from ChEMBL document CHEMBL4024710, “Discovery of novel 1,2,3,4-tetrahydrobenzo[4, 5]thieno[2, 3-c]pyridine derivatives as potent and selective CYP17 inhibitors” (Eur J Med Chem, 2017).

Structures are written as SMILES.

Data set [1] deals with T1, CYP1A2 (Homo sapiens, UniProt P05177).
T1 sequence (P05177 whole entry): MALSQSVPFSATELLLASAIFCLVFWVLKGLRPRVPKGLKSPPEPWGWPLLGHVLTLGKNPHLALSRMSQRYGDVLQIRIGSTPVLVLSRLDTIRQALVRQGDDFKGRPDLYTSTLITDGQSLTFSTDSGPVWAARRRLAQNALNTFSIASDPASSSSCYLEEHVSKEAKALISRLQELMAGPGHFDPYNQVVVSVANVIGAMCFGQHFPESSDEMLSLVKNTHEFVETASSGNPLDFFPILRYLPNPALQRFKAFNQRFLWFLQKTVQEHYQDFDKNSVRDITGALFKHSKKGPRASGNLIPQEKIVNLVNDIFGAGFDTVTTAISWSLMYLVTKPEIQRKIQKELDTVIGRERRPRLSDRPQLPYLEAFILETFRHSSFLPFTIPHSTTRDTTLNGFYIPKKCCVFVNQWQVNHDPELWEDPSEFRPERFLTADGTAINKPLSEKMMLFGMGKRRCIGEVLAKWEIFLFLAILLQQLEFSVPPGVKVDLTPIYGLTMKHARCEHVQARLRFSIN
Nature of the data set: Inhibition of human hepatic CYP1A2 at 10 uM relative to control. Type of data set: ADME.

Data set [2] has as its target T2, CYP2D6 (Homo sapiens, UniProt P10635). Kind of data set: Inhibition of human hepatic CYP2D6 at 1 uM relative to control. Format: ADME.
In data set [3] the target is T3, CYP2C9 (Homo sapiens, UniProt P11712). Kind of data set: Inhibition of human hepatic CYP2C9 at 10 uM relative to control. Format: ADME.
For data set [4], the target named is T4, CYP2C19 (Homo sapiens, UniProt P33261). Nature of the data set: Inhibition of human hepatic CYP2C19 at 10 uM relative to control. Format: ADME.
Data set [5] addresses T3, CYP2C9. Kind of data set: Inhibition of human hepatic CYP2C9 at 1 uM relative to control. Type of data set: ADME.
Another data set concerns the target Cytochrome P450 3A4 (Homo sapiens, UniProt P08684). Kind of data set: Inhibition of human hepatic CYP3A4. Format: ADME.
Data set [6] deals with T5, Steroid 17-alpha-hydroxylase/17,20 lyase (Homo sapiens, UniProt P05093).
T5 sequence (P05093 whole entry): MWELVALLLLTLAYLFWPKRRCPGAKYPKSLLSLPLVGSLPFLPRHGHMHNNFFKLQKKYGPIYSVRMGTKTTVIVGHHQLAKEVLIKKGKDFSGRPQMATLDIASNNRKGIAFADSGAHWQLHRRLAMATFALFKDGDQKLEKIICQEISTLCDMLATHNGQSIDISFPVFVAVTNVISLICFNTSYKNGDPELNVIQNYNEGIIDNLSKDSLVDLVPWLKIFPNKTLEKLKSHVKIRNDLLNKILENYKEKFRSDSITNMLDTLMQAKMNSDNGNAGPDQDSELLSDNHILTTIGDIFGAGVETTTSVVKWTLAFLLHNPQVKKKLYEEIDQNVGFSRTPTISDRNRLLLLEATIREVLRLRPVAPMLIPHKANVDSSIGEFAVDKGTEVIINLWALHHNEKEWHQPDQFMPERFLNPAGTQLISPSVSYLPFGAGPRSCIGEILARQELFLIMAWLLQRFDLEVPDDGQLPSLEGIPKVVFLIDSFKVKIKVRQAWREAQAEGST
Nature of the data set: Inhibition of recombinant human CYP17 expressed in human A549 cell membranes using 17-alpha hydroxyprogesterone as substrate and NADPH as cofactor pretreated for 5 mins followed by substrate and cofactor addition after 60 mins by LC/MS analysis. Put shortly: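 Enzyme source was purified membranes of A549 cells expressing human CYP17 from an adenoviral vector. 2 µg membrane protein in 0.05 M phosphate pH 7.5 with inhibitor, preincubated 5 min at 25 °C. Reaction started with 10 µM 17α-hydroxyprogesterone and 4.2 mM NADPH, run 60 min at 25 °C, methanol stop. Androstenedione quantified by LC/MS; IC50 is the mean of at least three experiments.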

In data set [7] the target is T4, CYP2C19. Nature of the data set: Inhibition of human hepatic CYP2C19 at 1 uM relative to control. Type of data set: ADME.
Data set [8] addresses T6, Steroid 17-alpha-hydroxylase/17,20 lyase (Rattus norvegicus, UniProt P11715).
T6 sequence (P11715 whole entry): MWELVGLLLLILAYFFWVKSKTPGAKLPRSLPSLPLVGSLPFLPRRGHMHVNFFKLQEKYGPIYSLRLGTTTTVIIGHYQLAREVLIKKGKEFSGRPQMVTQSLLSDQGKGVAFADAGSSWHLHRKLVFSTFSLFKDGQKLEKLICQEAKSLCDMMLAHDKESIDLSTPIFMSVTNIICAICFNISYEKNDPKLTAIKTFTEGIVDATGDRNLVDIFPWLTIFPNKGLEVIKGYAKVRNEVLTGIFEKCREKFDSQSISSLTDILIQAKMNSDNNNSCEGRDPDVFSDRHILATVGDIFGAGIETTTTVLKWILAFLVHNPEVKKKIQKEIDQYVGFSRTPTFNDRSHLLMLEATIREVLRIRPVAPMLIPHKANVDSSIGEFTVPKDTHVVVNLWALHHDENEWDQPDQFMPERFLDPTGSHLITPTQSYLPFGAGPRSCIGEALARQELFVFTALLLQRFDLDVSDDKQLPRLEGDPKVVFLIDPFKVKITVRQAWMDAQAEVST
Kind of data set: Inhibition of CYP17 in Sprague-Dawley rat testes microsomes using 17-alpha hydroxyprogesterone as substrate and NADPH as cofactor pretreated for 5 mins followed by substrate and cofactor addition after 60 mins by LC/Ms analysis. Also on record: species or system Testis. Put shortly:
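Rat testis microsomes from male SD rats weighing 220–250 g, prepared at 4 °C by differential centrifugation (9000 g, then 105,000 g pellet). 2 µg protein in 0.05 M phosphate pH 7.5 preincubated with inhibitor 5 min at 25 °C. Started with 10 µM 17α-hydroxyprogesterone plus 4.2 mM NADPH, 60 min at 25 °C, stopped with methanol. Androstenedione measured by LC/MS; IC50 is the mean of at least three experiments.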

In data set [9] the target is T1, CYP1A2. Nature of the data set: Inhibition of human hepatic CYP1A2 at 1 uM relative to control. Format: ADME.
In data set [10] the target is T2, CYP2D6. Kind of data set: Inhibition of human hepatic CYP2D6 at 10 uM relative to control. Type of data set: ADME.
The target in data set [11] is T5, Steroid 17-alpha-hydroxylase/17,20 lyase. Nature of the data set: Residual CYP17 activity in human NCI-H295R cells assessed as testosterone production at 1 uM measured after 72 hrs relative to control.

T4 sequence (P33261 whole entry): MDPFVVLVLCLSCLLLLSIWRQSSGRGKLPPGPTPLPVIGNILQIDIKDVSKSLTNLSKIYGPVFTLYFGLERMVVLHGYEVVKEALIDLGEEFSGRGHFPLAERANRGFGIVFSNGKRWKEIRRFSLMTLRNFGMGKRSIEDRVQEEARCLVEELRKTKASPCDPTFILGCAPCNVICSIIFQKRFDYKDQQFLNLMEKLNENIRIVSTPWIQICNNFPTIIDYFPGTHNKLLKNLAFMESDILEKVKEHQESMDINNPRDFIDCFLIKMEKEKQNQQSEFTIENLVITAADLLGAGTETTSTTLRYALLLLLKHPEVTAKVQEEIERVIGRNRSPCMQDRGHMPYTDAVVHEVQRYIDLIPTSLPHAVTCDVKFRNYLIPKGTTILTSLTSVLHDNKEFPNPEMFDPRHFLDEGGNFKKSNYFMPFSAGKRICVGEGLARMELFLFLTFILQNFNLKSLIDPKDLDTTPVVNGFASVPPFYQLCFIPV
Sequence of Cytochrome P450 3A4 (P08684 whole entry): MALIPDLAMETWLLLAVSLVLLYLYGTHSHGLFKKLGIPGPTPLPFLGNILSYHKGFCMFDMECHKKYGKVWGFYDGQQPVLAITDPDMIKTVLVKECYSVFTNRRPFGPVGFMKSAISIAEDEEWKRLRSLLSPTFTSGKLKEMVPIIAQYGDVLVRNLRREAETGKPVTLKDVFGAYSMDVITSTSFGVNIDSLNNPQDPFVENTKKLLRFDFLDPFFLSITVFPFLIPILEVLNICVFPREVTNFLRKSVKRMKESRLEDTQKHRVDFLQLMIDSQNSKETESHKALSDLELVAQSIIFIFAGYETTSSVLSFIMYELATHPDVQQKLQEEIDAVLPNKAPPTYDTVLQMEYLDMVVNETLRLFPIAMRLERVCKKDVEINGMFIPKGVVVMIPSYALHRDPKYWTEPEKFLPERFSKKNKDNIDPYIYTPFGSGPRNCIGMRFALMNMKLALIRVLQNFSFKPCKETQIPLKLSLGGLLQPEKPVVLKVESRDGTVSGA
T2 sequence (P10635 whole entry): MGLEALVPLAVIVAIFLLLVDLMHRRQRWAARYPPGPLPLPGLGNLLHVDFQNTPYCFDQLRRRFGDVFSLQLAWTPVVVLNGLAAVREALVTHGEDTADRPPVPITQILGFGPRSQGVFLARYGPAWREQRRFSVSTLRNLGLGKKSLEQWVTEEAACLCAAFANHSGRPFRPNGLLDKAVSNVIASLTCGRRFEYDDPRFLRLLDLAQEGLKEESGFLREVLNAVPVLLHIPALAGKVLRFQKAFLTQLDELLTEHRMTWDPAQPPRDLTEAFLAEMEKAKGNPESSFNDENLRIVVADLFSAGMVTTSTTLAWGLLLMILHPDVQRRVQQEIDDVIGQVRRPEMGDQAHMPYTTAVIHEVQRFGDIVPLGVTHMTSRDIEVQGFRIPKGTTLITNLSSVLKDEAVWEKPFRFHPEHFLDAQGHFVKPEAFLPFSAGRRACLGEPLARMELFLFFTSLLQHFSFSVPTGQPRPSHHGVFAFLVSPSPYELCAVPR
T3 sequence (P11712 whole entry): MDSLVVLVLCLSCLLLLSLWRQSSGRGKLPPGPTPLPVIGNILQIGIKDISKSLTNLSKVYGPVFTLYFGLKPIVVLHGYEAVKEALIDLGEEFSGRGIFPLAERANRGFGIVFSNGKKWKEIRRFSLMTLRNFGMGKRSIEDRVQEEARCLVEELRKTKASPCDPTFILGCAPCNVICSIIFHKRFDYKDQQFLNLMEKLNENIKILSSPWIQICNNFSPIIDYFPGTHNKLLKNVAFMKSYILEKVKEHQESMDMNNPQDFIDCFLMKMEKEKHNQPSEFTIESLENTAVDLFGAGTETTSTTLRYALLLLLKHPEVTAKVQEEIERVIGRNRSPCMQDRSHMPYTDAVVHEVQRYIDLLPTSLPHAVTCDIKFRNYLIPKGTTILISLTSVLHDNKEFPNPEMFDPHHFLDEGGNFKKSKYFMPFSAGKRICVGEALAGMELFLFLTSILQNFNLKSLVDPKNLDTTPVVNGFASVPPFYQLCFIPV

As to `Fc1cncc(CN2CCc3c(sc4ccc(F)cc34)C2)c1`, the inhibition at 10 µM against CYP1A2 [1] came to 69.5%; on CYP2C9 [3] it was 51.6%; against CYP2C19 [4], 61.3%; against CYP2D6 [10], 62.5%. For the same compound, the inhibition at 1 µM at CYP2D6 [2] was 50.8%; against CYP2C9 [5] it was 0%; on CYP2C19 [7] it was 5.3%; against CYP1A2 [9], 10.6%. In addition, the IC50 came out at 9.03 µM at Cytochrome P450 3A4, 45.4 nM in data set [6] and 56.5 nM in [8].
Turning to `Fc1ccc2sc3c(c2c1)CCN(Cc1cncnc1)C3`, the IC50 in data set [8] was determined as 80.6 nM.
Regarding `CC1(C)OB(c2ccc3sc4c(c3c2)CCN(Cc2cccnc2)C4)OC1(C)C`, the IC50 in data set [8] stood at 115 nM.
Regarding `Cc1cncc(CN2CCc3c(sc4ccc(F)cc34)C2)c1`, the IC50 in [8] was determined as 121 nM.
Still for that read-out and setting: for `N#Cc1ccc2sc3c(c2c1)CCN(Cc1cccnc1)C3` the value was 257 nM; for `Fc1ccc2sc3c(c2c1)CCN(Cc1cnccc1-c1ccccc1)C3`, over 1000 nM.
In the case of `Fc1ccc2sc3c(c2c1)CCN(Cc1cccnc1)C3`, the inhibition at 10 µM at CYP1A2 [1] stood at 71.6%; at CYP2C9 [3] it was 53.2%; on CYP2C19 [4] it was 92.5%; against CYP2D6 [10] it was 83.7%. In addition, the inhibition at 1 µM on CYP2D6 [2] came to 37.5%; on CYP2C9 [5], 6.6%; against CYP2C19 [7] it was 47.3%; against CYP1A2 [9], 20.6%. For the same compound, the values for the IC50 (against Cytochrome P450 3A4; in [6]; in data set [8]) were 7.9 µM, 29 nM and 28.1 nM, respectively.
Consider `c1cncc(CN2CCc3c([nH]c4ccccc34)C2)c1`, for which the IC50 in data set [8] turned out to be 229 nM.
Take `O=C(c1cccnc1)N1CCc2c(sc3ccc(F)cc23)C1`: in data set [8], the IC50 is over 1000 nM.
Take `C[C@]12CC[C@H](O)CC1=CC[C@@H]1[C@@H]2CC[C@]2(C)C(c3cccnc3)=CC[C@@H]12` [ABIRATERONE]: the inhibition at 10 µM on CYP1A2 [1] worked out at 92.5%; at CYP2C9 [3] it was 82.5%; on CYP2C19 [4], 91.6%; at CYP2D6 [10], 78.5%. Besides, the inhibition at 1 µM amounted to 10.4% against CYP2D6 [2], 31.6% against CYP2C9 [5], 39.6% against CYP2C19 [7] and 34% against CYP1A2 [9]. Further, the IC50 in data set [8] came to 24.7 nM. The residual activity at 1 µM in data set [11] was 74%.
Consider `C=C(C)c1ccncc1CN1CCc2c(sc3ccc(F)cc23)C1`, for which the IC50 in data set [8] was found to be 980 nM.
With `COc1ccc2sc3c(c2c1)CCN(Cc1cccnc1)C3`, the half-maximal inhibitory concentration (IC50) in [8] was over 1000 nM.
On to `CC(=O)Nc1ccc2sc3c(c2c1)CCN(Cc1cccnc1)C3`, for which the IC50 in data set [8] is over 1000 nM.
Turning to `Oc1ccc2sc3c(c2c1)CCN(Cc1cccnc1)C3`, the inhibition at 10 µM against CYP1A2 [1] was 71.2%; against CYP2C9 [3] it was 17.5%; at CYP2C19 [4], 71.6%; at CYP2D6 [10], 18.9%. For the same compound, the inhibition at 1 µM against CYP2D6 [2] amounted to 1.3%; against CYP2C9 [5], 0%; against CYP2C19 [7], 7.9%; on CYP1A2 [9] it was 25.4%. Also, the values for the IC50 (at Cytochrome P450 3A4; in data set [6]; in [8]) were 5.28 µM, 23.7 nM and 20.9 nM, respectively.
Turning to `c1cncc(CN2CCc3c(sc4ccccc34)C2)c1`, the half-maximal inhibitory concentration (IC50) in data set [8] is 28.1 to 54.9 nM.
Regarding `Cc1ccc2sc3c(c2c1)CCN(Cc1cccnc1)C3`, the IC50 in data set [8] stood at 257 nM.
Take `Clc1ccc2sc3c(c2c1)CCN(Cc1cccnc1)C3`: the IC50 in data set [8] amounted to 449 nM.
In the case of `Fc1ccc2sc3c(c2c1)CCN(Cc1c[nH]cn1)C3`, the inhibition at 10 µM turned out to be 99.4% against CYP1A2 [1], 100% at CYP2C9 [3], 98.7% at CYP2C19 [4] and 49.6% at CYP2D6 [10]. Also, the inhibition at 1 µM against CYP2D6 [2] worked out at 35.7%; on CYP2C9 [5] it was 98.5%; against CYP2C19 [7], 91.2%; on CYP1A2 [9] it was 87.9%. Besides, the values for the IC50 (on Cytochrome P450 3A4; in data set [6]; in data set [8]) were 0.685 µM, 24.3 nM and 29.8 nM, respectively.
As for `Fc1ccc2sc3c(c2c1)CCN(Cc1ccncc1)C3`, the IC50 in data set [8] was over 1000 nM.
For the compound `CC(C)c1ccncc1CN1CCc2c(sc3ccc(F)cc23)C1`, in data set [8], the IC50 stood at 535 nM.
The same measure, in the same setting: for `Fc1ccc2sc3c(c2c1)CCN(Cc1cnccc1Br)C3` the value was 75.8 nM.
For the compound `COc1cncc(CN2CCc3c(sc4ccc(F)cc34)C2)c1`, the inhibition at 10 µM is 61.2% against CYP1A2 [1], 53.8% at CYP2C9 [3], 84.9% at CYP2C19 [4] and 76.1% at CYP2D6 [10]. The inhibition at 1 µM was determined as 21.7% on CYP2D6 [2], 0% on CYP2C9 [5], 0% on CYP2C19 [7] and 8.7% on CYP1A2 [9]. The IC50 at Cytochrome P450 3A4 was found to be 6.53 µM; in data set [6], 45 nM; in data set [8] it was 33.9 nM.
For `Brc1ccc2sc3c(c2c1)CCN(Cc1cccnc1)C3`, the IC50 in [8] amounted to 517 nM.
Turning to `Fc1ccc2sc3c(c2c1)CCN(Cc1cnccc1C1CC1)C3`, in data set [8], the IC50 worked out at 61.1 nM.
Still for that read-out and setting: in the case of `Fc1ccc2sc3c(c2c1)CCN(Cc1cncc2ccccc12)C3` it was 390 nM.
As for `CC(C)(C)OC(=O)Nc1ccc2sc3c(c2c1)CCN(Cc1cccnc1)C3`, in [8], the IC50 is over 1000 nM.
For the compound `CNC(=O)c1ccc2sc3c(c2c1)CCN(Cc1cccnc1)C3`, the IC50 in data set [8] is over 1000 nM.

As usually defined, the inhibition is how much of the control response was suppressed. The low end stands for a response near the control, the high end for a response far below the control. The IC50 is the concentration at which inhibition is half-maximal. By residual activity is commonly meant the activity still measured, relative to the control.
